This is a sample that favours compounds with a hit; in the whole collection about 2.6% have one here.
ABHD4 inh = ABHD4 inhibitors, primary screen, biochemical, fluorescence polarization, mouse; (Lyso)-N-acylphosphatidylethanolamine lipase (Mus musculus), Q8VD66; purified mABHD4, FP-Rh probe fluorescence polarization; inhibition, % at 8.92 µM; hit rate 0.54% among 370,000; AID 720543, 2013;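 active = inhibition exceeding the mean over every tested compound plus 3 SD, cut at about 30% in these data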
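Assay system: wild-type mouse ABHD4 protein; compound: single nominal dose of 8.92 µM, 0.89% DMSO final; schedule: 45 min + 60 min at 25 °C; measured by: FP readout, ex 525 nm / em 598 nm; evaluation: % inhibition of FP-Rh probe binding versus controls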
PRMT1 FP inh = PRMT1 methyltransferase inhibitors, primary screen, biochemical, fluorescence polarization; AID 652257, 2013; inhibition, % at 2.79 µM; recombinant PRMT1, activity-based probe fluorescence polarization; hit rate 1.3% among 370,000; Protein arginine N-methyltransferase 1 (Homo sapiens), Q99873;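 active = inhibition above about 21% made by adding two undisclosed values, limit read from the data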
TCR-CD3 inh = inhibitors of human TCR-CD3 interaction, primary screen, biochemical, fluorescence, TAMRA-labeled TCR probe | AID 651800, 2012 | inhibition, % at 9.4 µM | hit rate 0.37% among 360,000 | T-cell receptor (TCR); in the data active = inhibition above about 19%;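 also: recombinant mutant TCR 2C K166C tagged with TAMRA read by polarization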
SIAE primary = human SIAE inhibitors, primary screen, biochemical, fluorescence polarization, FP-Rh probe, 1536-well HTS | inhibition, % at 9.66 µM | AID 1053197, 2014 | hit rate 0.69% among 370,000 | SIAE FP-Rh probe binding | Sialate O-acetylesterase (Homo sapiens), Q9HAT2;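 active = inhibition above a cutoff: mean of compounds within the control limits plus 3 SD of those, cut at about 17% in these data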
Target sequence (Q9HAT2 whole entry, looked up): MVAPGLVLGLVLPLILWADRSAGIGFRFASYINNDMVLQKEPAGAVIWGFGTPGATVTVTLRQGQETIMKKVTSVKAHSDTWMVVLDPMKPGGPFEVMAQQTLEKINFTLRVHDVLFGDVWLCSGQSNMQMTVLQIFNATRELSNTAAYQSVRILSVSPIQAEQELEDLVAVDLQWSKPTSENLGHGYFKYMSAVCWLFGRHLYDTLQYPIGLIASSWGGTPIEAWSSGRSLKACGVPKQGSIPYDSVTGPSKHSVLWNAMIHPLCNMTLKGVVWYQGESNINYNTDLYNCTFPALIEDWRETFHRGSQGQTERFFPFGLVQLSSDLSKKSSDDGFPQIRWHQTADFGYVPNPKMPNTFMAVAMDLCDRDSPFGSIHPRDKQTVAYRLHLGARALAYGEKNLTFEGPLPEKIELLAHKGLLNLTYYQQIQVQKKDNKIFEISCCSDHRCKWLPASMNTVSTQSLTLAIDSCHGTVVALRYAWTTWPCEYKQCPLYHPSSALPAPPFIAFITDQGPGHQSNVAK
HTRA1 inh = HTRA1 serine protease inhibitors, primary screen, biochemical, fluorescence polarization, HTS. recombinant HTRA1, FP-rhodamine activity-based probe. Q92743. hit rate 0.5% among 340,000. inhibition, % at 5.96 µM; in the data active = inhibition above about 36%
A number is an active result; - = inactive; . = not tested or not shown.

SMILES	ABHD4 inh	PRMT1 FP inh	TCR-CD3 inh	SIAE primary	HTRA1 inh
CCOC(=O)c1ccc(NC(=O)Nc2ccc(OC)c(OC)c2)cc1	-	-	-	-	-
CN(C(=O)c1ccc(N2CCCCC2)c([N+](=O)[O-])c1)C1(C)CCS(=O)(=O)C1 (stereo unspecified)	-	-	-	-	-
COC(=O)c1cc2c(c3c4ccccc4n(S(=O)(=O)c4cccc(C)c4)c13)C(=O)N(Cc1ccc(N(C)C)cc1)C2	-	22	-	-	.
O=C(Nc1cccc(C(F)(F)F)c1)/C(=C\c1ccco1)NC(=O)c1cccs1	-	-	-	-	-
Cc1nn(-c2ccccc2)c(Cl)c1C(=O)NCC(C)C	-	-	-	-	-
CSc1cc(-c2ccco2)oc1C(=O)c1ccco1	-	25	-	-	-
Cc1sc2nc(-c3cccnc3)[nH]c(=O)c2c1-c1ccccc1	-	23	-	-	-
NS(=O)(=O)c1ccc(CCNC(=O)C(=O)NCC2OCCN2S(=O)(=O)c2ccc(Cl)cc2)cc1 (stereo unspecified)	-	-	-	-	-
CC1CCc2c(sc(Nc3nc4c(F)cccc4s3)c2C(N)=O)C1 (stereo unspecified)	-	23	-	-	-
O=C(Nc1cccs1)Nc1ccc(Br)cc1F	-	-	-	20	-
N#CC1=C(N)SC(N)=C(C#N)C1c1ccnc2ccccc12	-	43	-	-	-
COc1ccc(NC(=S)NNc2ccc(C(=O)O)cc2)cc1	-	21	-	-	-
O=C1CCCC2=C1C(c1ccco1)Nc1ccc3ccccc3c12 (stereo unspecified)	-	44	-	-	-
CC1CCC(NC(=O)C2CCN(c3c4c(nc5ncnn35)CCC4)CC2)CC1 (stereo unspecified)	.	.	.	.	-
CC(=O)c1ccc(NC(=O)c2cccc(N3C(=O)c4ccccc4C3=O)c2)cc1	.	.	.	.	-
Nc1nnn(CC(=O)N/N=C/c2ccncc2)n1	-	-	-	-	.
Cc1ccc(C2C3CN(C(C)C)CC=C3C(C#N)=C(N)C2(C#N)C#N)cc1 (stereo unspecified)	34	40	-	-	-
COc1ccc(S(=O)(=O)N2CCCCC2)cc1NC(=O)CCc1nc2ccccc2c(=O)[nH]1	-	-	-	-	-
O=C(c1cc2c(c(-c3cccc(-c4ccc(F)cc4)c3)n1)[C@H](CCO)N(C(=O)c1ccc3c(c1)OCO3)C2)N1CCOCC1	-	-	-	-	.
COCCCNC(=S)N/N=C/c1ccc(O)cc1	-	-	-	-	-
CCn1c2ccccc2c2nnc(SCc3ccc(C(=O)OC)o3)nc21	-	24.5	-	-	-
COC(=O)CNC(=O)C1Nc2ccccc2C2C=CCC12 (stereo unspecified)	-	36.7	-	-	-
Cc1ccc(NC2CC(=O)N(CCc3ccccc3)C2=O)cc1 (stereo unspecified)	-	-	-	-	-
O=C1Nc2ccccc2C1=Nc1ccc(S(=O)(=O)Nc2nccs2)cc1	42	-	-	-	-
Cc1ccc2c(c1)sc[n+]2Cc1ccccc1	-	64	-	-	-
SMILES	ABHD4 inh	PRMT1 FP inh	TCR-CD3 inh	SIAE primary	HTRA1 inh
CC(C)N(C(=O)CSc1nnc(-c2cc3ccccc3cc2O)n1Cc1ccco1)C(C)C	-	-	-	-	-
Cc1ccc(S(=O)(=O)c2nc(-c3ccco3)oc2SCC(N)=O)cc1	-	21.4	-	-	-
COc1ccccc1N(CC(=O)NCc1ccco1)S(=O)(=O)c1ccc(C)cc1	-	21	-	-	-
Cc1ccnn1-c1ccc(C(=O)NCc2ccccc2CN2CCOCC2)cc1	-	-	-	-	-
COc1nc(Nc2ccc(O)cc2)nc(OC(C(F)(F)F)C(F)(F)F)n1	-	-	-	-	-
O=[N+]([O-])c1ccc2c(c1)CO[C@@]21O[C@H](CCO)C[C@H](O)[C@H]1O	-	-	-	-	.
Cn1c(NCCN2CCCCC2)cc(=O)n(C)c1=O	-	24	-	-	-
COc1ccc([C@H]2C(C#N)=C([S-])N[C@](C)(O)[C@@H]2[n+]2ccccc2)cc1	-	-	-	-	.
CC(C(=O)N(C)C1CCS(=O)(=O)C1)N1C(=O)/C(=C/c2ccco2)SC1=S (stereo unspecified)	-	23.7	-	-	-
Cc1cc(NC(=S)Nc2cccc3ccccc23)n[nH]1	-	23	-	-	-
CCSC(=Nc1ccccc1)C1=C(O)COC1=O	-	-	-	19	-
Cc1ccc2nc(N3C(=O)C(O)=C(C(=O)c4ccco4)C3c3ccc(O)cc3)sc2c1 (stereo unspecified)	-	21	-	-	-
O=C(CCCN1C(=O)/C(=C/c2ccccc2Cl)SC1=S)NCCCN1CCOCC1	-	24.2	-	-	-
Cc1onc(-c2ccccc2Cl)c1C(=O)NCC(=O)O	-	-	-	-	-
Cc1ccc(-c2cc(C(=O)OCC(=O)N(C)C3CCS(=O)(=O)C3)c3ccccc3n2)o1 (stereo unspecified)	-	-	-	-	-
Cc1ccccc1N1CCN(C(=S)c2ccc(-c3cccc([N+](=O)[O-])c3)o2)CC1	-	-	-	-	-
Cc1ccnc(NC(c2ccccc2)c2ccc3cccnc3c2O)c1 (stereo unspecified)	-	-	-	-	-
COc1ccc(CCNC(=O)CCS(=O)(=O)c2ccc3c(c2)NC(=O)C(C)S3)cc1OC (stereo unspecified)	-	-	-	-	-
CC(=O)C1=C(c2ccccc2)N(C(C)=O)n2c(C)nnc2S1	-	73	-	-	-
CCOC(=O)C1C(=O)NC(SC)=C(C#N)C1c1ccccc1F (stereo unspecified)	-	-	-	-	-
COC(=O)C1=C(C)N(C)C(=NCc2ccc(OC)cc2)NC1c1ccc(Cl)cc1 (stereo unspecified)	-	-	-	-	.
COc1ccc(S(=O)(=O)N2CCC(C(N)=O)CC2)cc1C(=O)N1CCCCCC1	-	-	-	-	-
CC(=O)Nc1ccc(SCc2ncc(-c3ccccc3)o2)cc1	-	22	-	-	-
CC(=O)Oc1cccc2c1C(=O)C1CC=CC(OC(C)=O)C1C2=O (stereo unspecified)	-	56	-	-	-
CCCCCCCCCCCCCCCC[N+](C)(C)CCN(Cc1ccc(OC)cc1)c1ncccn1	.	.	.	.	52
SMILES	ABHD4 inh	PRMT1 FP inh	TCR-CD3 inh	SIAE primary	HTRA1 inh
CCCc1nnc(SCC(=O)Nc2ccc(OCC)cc2)n1N	-	-	-	-	-
CCCc1ccc2c(C)cccc2n1	-	-	-	-	.
O=Nc1ccc(O)c2ncccc12	-	-	-	-	-
COc1ccc(CNC(=O)c2ccc3c(c2)N(C)C(=O)CS3=O)cc1 (stereo unspecified)	-	22	-	-	-
CN(C)c1ccc(N=Cc2ccco2)cc1	.	.	.	.	54.6
CC(C)(C)N1C(=O)Cc2c1nc(N)c1c(N)nc(N3CCCCC3CO)c(C#N)c21 (stereo unspecified)	.	.	.	.	56
NC(=O)c1ncn2c(=O)n(CCCl)nnc12	-	-	-	-	.
C#CCN1CC(COc2ccccc2)Oc2cccc(Oc3ccc(SC)c(C)c3)c2S1(=O)=O (stereo unspecified)	-	-	-	-	.
Cc1ccc(OCC(=O)N(C)CC(=O)Nc2ccc(Cl)c(C(F)(F)F)c2)c([N+](=O)[O-])n1	-	-	-	-	-
O=C(/C=C\c1ccc(-c2ccccc2)o1)c1ccccc1	-	26.0	-	-	-
